Measured values taken from ChEMBL document CHEMBL4513216, “Probing the Open Global Health Chemical Diversity Library for Multistage-Active Starting Points for Next-Generation Antimalarials” (ACS Infect Dis, 2020).

Assay: Toxicity liver stage against HepG2, at 10uM
Format: cell-based
Parameters: test concentration 10 uM, cell line HepG2-A16-CD81EGFP
Settings: human, HepG2-A16-CD81EGFP cells; read-out: INHIBITION
In short: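 Uninfected HepG2-A16-CD81EGFP cells, 3 × 10^3 per well, 1536-well, plated on prespotted compound at 10 μM final, parasite-free screening media added to match infected plates; puromycin 10 μM positive, DMSO 0.5% negative; run in parallel with 48 h PbLuc assay at 37 °C, 5% CO2; viability by CellTiter-Glo luminescence, normalized to controls.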

| Compound | cytotoxicity at 10 µM |
| --- | --- |
| Cc1cccc(-c2nc(CNC3CCc4nc(C)nn4C3)no2)c1 (configuration not stated) | -4.3% |
| O=C(CCc1ccncc1)Nc1ccc(OCC2CCOCC2)cc1 | -2.98% |
| N#CCCN1CCC(=Cc2ccccc2)CC1 | -2.75% |
| COCCN1CCC(CNC(=O)Nc2ccc(F)c(Cl)c2)C1 (configuration not stated) | 2.59% |
| CCNc1ccnc(N2Cc3cnn(Cc4ccc(F)cc4)c3C2)n1 | 10% |
| CN1C[C@H](c2ccccc2)[C@H]2CN(C(=O)Cc3ccc(O)cc3)CC[C@H]21 | 8.14% |
| Cc1nc(C2CCCN(C(=O)CCCn3cccn3)C2)sc1C (configuration not stated) | -0.317% |
| COc1ncccc1CNCc1c(C(C)C)nn(C)c1Cl | -3.74% |
| COCCN(C(=O)c1nc(-c2ccco2)sc1C)C1CC1 | -8.96% |
| O=C(O)[C@@H]1CN(C2CCOCC2)C[C@H]1C1CC1 | -160% |
| Cc1noc(C2CCCCN2C(=O)C2CCN(C(C)C)CC2)n1 (configuration not stated) | -4.62% |
| O=C(NCCCNC(=O)c1cccc(O)c1)Nc1ccc(Cl)cc1 | -3.79% |
| CCOc1ccccc1CNC(=O)N1CCC(n2cncn2)CC1 | -0.819% |
| COCCN1C(=O)C2(CCC(C(=O)Nc3ccccn3)CC2)N=C1C (configuration not stated) | 10.7% |
| COCCN1CCN(Cc2c(C3CCNCC3)[nH]c3ncccc23)CC1 | -23.2% |
| CC(O)CN(CC(=O)NC1CCCCC1)c1ccccc1 (configuration not stated) | -6.08% |
| O=C(CC(F)(F)F)NCC(O)c1ccc2ccccc2c1 (configuration not stated) | -4.06% |
| CCCn1cnc(S(=O)(=O)Nc2cccnc2-n2cccn2)c1 | 15.4% |
| COc1cc(C(=O)NC2COc3ccccc3C2)ccc1OCC(N)=O (configuration not stated) | -22.8% |
| O=C(CN1CCSCC1c1ccccc1)N1CCCC1 (configuration not stated) | 7.34% |
| Cn1ncc2c1CCCC2NCc1cccc(F)c1 (configuration not stated) | -15.6% |
| O=C(CCCc1cn[nH]c1)N1C[C@@H](CN2CCOCC2)[C@@H](CO)C1 | -15.8% |
| Cc1ccccc1CC1(C(=O)O)CCCN(c2ncnc3[nH]ccc23)C1 (configuration not stated) | 3.63% |

| Compound | cytotoxicity at 10 µM |
| --- | --- |
| Cc1cccc(CN2CC[C@@H]3[C@@H]2CCN3C(=O)c2cc(C)on2)n1 | -0.762% |
| COc1cccnc1NC(=O)c1ccc(COCC(F)(F)F)cc1 | -2.4% |
| Cc1nc2n(n1)CC(NCc1ccc(Cl)c3cccnc13)CC2 (configuration not stated) | -8.81% |
| O=C(NCc1cn2c(n1)SCC2)c1ccc(CN2CCCCC2)cc1 | -1.08% |
| COCCN1CCCC(O)(CN2CCN(c3cc(C)ccn3)CC2)C1=O (configuration not stated) | 0.622% |
| COc1ccc(N2CCN(C(=O)CCn3nccc3C)C(C)C2)cc1 (configuration not stated) | 14.3% |
| Clc1ccc(N2CCN(CCCN3CCCCC3)CC2)nc1 | 0.563% |
| CNC(=O)COc1c(C(C)=O)ccc(Cl)c1Cl | -0.769% |
| CN(CC1CC1)C(=O)Cc1csc(-c2ncccn2)n1 | 4.56% |
| CN(C)[C@@H]1CCN(C(=O)c2cccn2C)[C@H]1Cc1cnn(C)c1 | -74.6% |
| CCc1nc(CCNC(=O)Nc2cc(C(N)=O)sc2C)cs1 | 24.6% |
| Fc1ccc(-c2noc([C@@H]3Cc4nc[nH]c4CN3)n2)cc1 | -5.9% |
| CNC(=O)CCc1cc(C2CCCN2S(C)(=O)=O)nc(C)n1 (configuration not stated) | -0.0612% |
| CC(Cn1ccnc1)NCc1ccc2nonc2c1 (configuration not stated) | 2.57% |
| CCCSc1ncc(-c2nccn2CCO)cn1 | -12.9% |
| NCC1CCC2(CCN(C(=O)c3ccccn3)CC2)CO1 (configuration not stated) | -111% |
| CN(C)CCN(C)C1CCCN(C(=O)c2ccc(Cn3ccnc3)o2)C1 (configuration not stated) | 6.69% |
| O=S(=O)(NC[C@]12COC[C@H]1CN(c1ncc(F)cn1)C2)C1CC1 | -128% |
| CN(c1cccc(C#N)c1)S(=O)(=O)c1cc(C(=O)O)ccc1Cl | -5.94% |
| CCOc1ccc(S(=O)(=O)NC(=O)c2c(C)noc2C(C)C)cc1 | -3.08% |
| Cc1nc(CN2CCN(S(=O)(=O)N3CCOCC3)CC2)oc1C | 0.373% |
| O=C1CC2(CCN(Cc3cccnc3)C2)CN1c1cccc(F)c1 (configuration not stated) | -147% |
| CCCN(CCc1ccccc1)C(=O)c1ccccc1NCC(=O)O | 7.38% |

| Compound | cytotoxicity at 10 µM |
| --- | --- |
| Cc1noc(C2CCCN(CC(=O)N3CCc4ccccc4C3)C2)n1 (configuration not stated) | -19.3% |
| O=C(c1nc(=O)[nH][nH]1)N1CCC2(CCCCC2)C1 | 11.4% |
| CCC1CN(C(=O)NCc2cccnc2-n2cccn2)CCO1 (configuration not stated) | -12.5% |
| Cc1n[nH]c(C2CN(CCc3cccs3)CCO2)n1 (configuration not stated) | -15.8% |
| Cn1ncnc1CCNC(=O)c1cc(Cl)c(Cl)n1C | -5.12% |
| CCS(=O)(=O)CC(C)N(C)C(=O)NCCc1cccc(F)c1F (configuration not stated) | 8.28% |
| CCc1nc2c(NCC3COc4c(cccc4OC)C3)ncnc2o1 (configuration not stated) | -0.164% |
| CC(C)COc1ccccc1CN(C)C(=O)c1cc(=O)[nH]c(=O)[nH]1 | 2.05% |
| CCN(C)c1nccc(N2CCN[C@H]3CS(=O)(=O)C[C@H]32)n1 | 7.85% |
| COc1ccc(CN2CCN(c3ncc(Cl)cn3)CC2)cc1 | -4.86% |
| COc1ccc([C@@H]2CN(Cc3cccnc3N)C[C@H]2N(C)C)cc1 | 1.54% |
| Cc1cccc(-n2nnnc2C(C)(C)Nc2ccccc2C)c1 | 8% |
| CCN(CC)C1CCN(C(=O)NCc2c(C)noc2C)CC1 | -3.71% |
| CN1CCN(C2CCN(CC(=O)NCC(F)(F)F)CC2)C1=O | -9.78% |
| Cc1noc(C2CCN(C(=O)Nc3ccc(N(C)C)nc3)CC2)n1 | -3.45% |
| CN(C)c1ccc(CNC2(c3ccc(F)cc3)CCOCC2)cc1F | 0.937% |
| Nc1nnc(CCCn2nnc(-c3ccccc3F)n2)s1 | -1.67% |
| Cc1nccc(NCc2cc3n(n2)CCCN(C(=O)C2CCC2)C3)n1 | -128% |
| O=C(CNC(=O)c1ccccc1Cl)Nc1nccs1 | -3.09% |
| CN1C(=O)CCc2cc(NS(=O)(=O)Cc3cccc(F)c3)ccc21 | 3.6% |
| O=C(c1cc(-n2cccn2)ccc1Cl)N1CCC(N2CCCC2=O)CC1 | -2.08% |
| Cc1nnc2n1CCN(c1nn3cc(C(C)(C)C)nc3s1)C2 | -0.903% |
| Cc1nnsc1C(=O)NCCNS(=O)(=O)c1cccs1 | 4.29% |

| Compound | cytotoxicity at 10 µM |
| --- | --- |
| CCS(=O)(=O)N1CCCCC1c1nc(CC(C)C)no1 (configuration not stated) | 0.253% |
| O=C(Cc1ccsc1)N1CCCC(c2n[nH]c3nccnc23)C1 (configuration not stated) | 1.98% |
| c1cc2c(cc1Cn1cc(C3CCCNC3)nn1)CCCO2 (configuration not stated) | -5.24% |
| O=C(NC1CC1)[C@H]1C[C@H]2OCC[C@H]2N(Cc2cccnc2)C1 | 0.698% |
| CN(C1CCN(c2ccccn2)CC1)S(=O)(=O)c1ccc(F)cc1 | 11.2% |
| Cc1nn(C)c(Cl)c1C1CCCN1CC(=O)N1CCCCC1 (configuration not stated) | 0.347% |
| Cn1cc(-c2nc(CN3CCOC(Cn4cncn4)C3)cs2)cn1 (configuration not stated) | -1.41% |
| CCn1c(Cn2cncn2)nnc1C1CCN(CC2[C@H]3CNC[C@@H]23)CC1 (some centres not stated) | 6.77% |
| CCN(CC1CCCO1)S(=O)(=O)N1CCCCCC1 (configuration not stated) | -1% |
| CCC[C@H]1CN(S(=O)(=O)c2ccccc2)C[C@@H]1N | 1.35% |
| Cc1ccccc1C(Nc1ncnc2c1CCNC2)c1ccccc1 (configuration not stated) | 7.78% |
| CNC(=O)CNC1CC2(CCN(c3ncccn3)CC2)c2ccccc21 (configuration not stated) | 4.68% |
| CCCN(CC)c1ccc(C(=O)N2CCCC2c2cnn(C)c2)cn1 (configuration not stated) | -6.75% |
| COCCN(Cc1ccc(F)cc1Cl)C(=O)c1csnn1 | 11.6% |
| CC(Nc1ccn(CCS(C)(=O)=O)n1)c1ccc(C#N)cc1 (configuration not stated) | 8.64% |
| CN(C)c1ccc(C(=O)N2CCN(CC(C)(C)O)CC2)nn1 | -13.3% |
| N#CCSCCCN1CCN(C(=O)c2cccc(Cl)c2)CC1 | -161% |
| CCN(Cc1ccncc1)C(=O)CCn1c(C)cc2ccccc21 | -3.38% |
| COCC(=O)N1C[C@@H](c2cccc(OC)c2)[C@@]2(CCCCC(=O)N2)C1 | 1.62% |
| CCN1CC2(CC1=O)CN(C(=O)NC(C)C)CCN(C(=O)NC(C)C)C2 | -1.73% |
| CCc1nnc(CN2CCN(c3cccc(OC)c3)C(=O)C2)o1 | 18.4% |
| O=C1CC2(CCN(Cc3ccc(-c4ccccc4)s3)C2)C(=O)N1 (configuration not stated) | -0.745% |
| O=S(=O)(NCc1ccccc1)Nc1ccc(-n2ccnc2)cc1 | 7.03% |

| Compound | cytotoxicity at 10 µM |
| --- | --- |
| c1ccc(CN2CCc3ncnc(-c4ccoc4)c3CC2)nc1 | -79% |
| CN(Cc1cc(Cl)cc2cccnc12)CC1CCN(CCO)CC1 | -5.2% |
| Cc1c(CC(=O)N2CCSCC2)nnn1-c1cccc(Cl)c1 | -3.89% |
| CC(C)COCCC(=O)NS(=O)(=O)c1ccc(Cl)s1 | -21.6% |
| CN(C)S(=O)(=O)N1CCC(c2ccncc2)CC1 | -27.6% |
| Cc1cc(-c2cnc(N3CCN(C)CC3)nc2-c2ccc(C)s2)on1 | -3.68% |
| CN(C)C[C@H]1OC[C@@H]2CN(C(=O)NCc3cccc(F)c3)CC[C@@H]21 | -2.12% |
| CCc1noc(CCCC(=O)N2CCCC(c3ccn[nH]3)C2)n1 (configuration not stated) | -0.799% |
| O=C(CN1CCCCC1)NCc1cccnc1-n1cnc2ccccc21 | 0.522% |
| CN(C)c1ncnc2c1CCN(c1ccccc1)CC2 | 13.4% |
| CNS(=O)(=O)CC(=O)NCc1cc2c(s1)CCC(C)(C)C2 | 3.15% |
| COCC(C)NS(=O)(=O)c1ccc(Br)cn1 (configuration not stated) | -6.74% |
| Cc1ncc2c(n1)CN(CC(=O)Nc1ccncc1)CC2 | -8.7% |
| CC1(C(=O)NCc2cccc(C(F)(F)F)c2)CCOCC1 | 7.63% |
| CCCc1nc(C)c(C(=O)NCCn2ccnc2)s1 | 8.14% |
| CCCN1CCC(Cc2noc(-c3cccnc3OC)n2)CC1 | -11.1% |
| CSc1nccc(N2CCCC(c3nccn3C(C)C)C2)n1 (configuration not stated) | 7.72% |
| Cc1nc(C)n(CC2CCCN(CCOc3ccccc3F)C2)n1 (configuration not stated) | -18.5% |
| CCCN1CCC(CC(=O)N(C)C(C)c2cncs2)CC1 (configuration not stated) | 2.62% |
| O=C1N(CC2CC2)CCC12CCN(c1ncccn1)CC2 | 3.77% |
